Compound activity from PubChem BioAssay.
FGF22 binding = shifts melting point of recombinant human FGF22; 1.5% of 340,000 active; recombinant FGF22 thermal shift, SYPRO orange fluorescence; percent of sucrose octasulfate shift, DMSO zero; activity (Tm shift, normalised), % at 9.99 µM; Q9HCT0;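 active = mean Tm shift, scaled 0 neutral to 100 positive control, at about 1.3% or above, every replicate too, limit read from the data; inconclusive = no clear call, values can overlap the other calls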
Target sequence (Q9HCT0 whole entry, looked up): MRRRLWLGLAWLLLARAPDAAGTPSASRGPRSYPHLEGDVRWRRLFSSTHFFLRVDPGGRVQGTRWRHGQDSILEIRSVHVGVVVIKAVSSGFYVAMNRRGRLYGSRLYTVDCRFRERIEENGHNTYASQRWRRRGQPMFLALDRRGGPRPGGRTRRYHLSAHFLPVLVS
C2C12 statin = protects C2C12 myotubes from simvastatin toxicity | AID 602340 | rescue of ATP level, % at 7.49 µM | ATP luminescence, 48 h; scaled: DMSO 0, geranylgeraniol control 100 | 0.78% of 330,000 active;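 active = mean ATP rescue above about 67%, or every replicate alone reaching that limit, limit read from the data, passing the limit was not always enough; inconclusive = no clear call, values can overlap the other calls; inactive = mean under the limit and some replicate under it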;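 note: myotubes were challenged with 10 µM simvastatin during compound exposure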
PglD inh = blocks C. jejuni PglD acetyltransferase activity; AID 602405; purified PglD enzyme, DTNB colorimetric CoA detection; 0.098% of 360,000 active; inhibition, % at 12.5 µM; in the data active = inhibition above about 16%, passing the limit was not always enough; inconclusive = no clear call, values can overlap the other calls
DENV2 CPE = protects cells from dengue virus 2 cytopathic effect. DENV2-infected cells, cytopathic effect rescue, plate reader. CPE inhibition, % at 9.99 µM. 1.7% of 350,000 active; in the data active = CPE inhibition above about 20%, passing the limit was not always enough; inconclusive = no clear call, values can overlap the other calls; tested in BHK-21 cells;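 note: 0% = median of neutral control wells and 100% = median of positive control wells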
E-sel inducer = induces E-selectin expression in human endothelial cells | P16581 | HUVEC E-selectin immunofluorescence imaging; normalized: neutral wells 0, TNF-alpha wells 100 | activation, % at 7.58 µM | 0.37% of 260,000 active | AID 686992;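 active = mean E-selectin-positive cell signal at least 10% of the positive control, reached in at least 60% of replicates, without over 20% cell loss; inconclusive = no rule given, readout overlaps actives, possibly toxicity-flagged; inactive = the rest, including those meeting only one limit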
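Test system – human umbilical vein endothelial cells (HUVEC), E-selectin induction · Input – 3,000 HUVEC seeded per well · Buffer or medium – EGM-2, gelatin · Compound dosing – single-point compound dose · Detection – immunofluorescence imaging · Measure – percent E-selectin-positive cells · Controls – TNF-alpha high, DMSO low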
Xi reactivation = reactivates the inactive X chromosome in mouse fibroblasts | activation, % at 7.58 µM | AID 743238 | 0.055% of 360,000 active | XiGFP mouse fibroblasts, % GFP-positive cells imaging, 3 d; cells co-treated with 5-aza-dC sensitizer; scaled so ellipticine positive control = 100%;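 active = mean normalized replicate activation at least 10% and every replicate at or above 10%; inconclusive = only one of the two criteria met; inactive = mean below 10% and not all replicates reach 10%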;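 note: 0% = median of on-plate neutral control wells and 100% = ellipticine 6 µM median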
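Assay system: SV40-immortalized XiGFP fibroblast cells, line 68-5-11; buffer or medium: DMEM plus 5-aza-dC sensitizer; compound: one concentration, pinned; timing: compounds 3 days, fix/stain 15 min at room temperature; benchmarks: positive control ellipticine, 6 µM final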
Starred values were filed as active, the others as inactive; ? = inconclusive; / = no result shown. A selection: hits, their analogues and other compounds. The true share with any hit is near 3.3%.

SMILES	FGF22 binding	C2C12 statin	PglD inh	DENV2 CPE	E-sel inducer	Xi reactivation
Cc1ccc(NC(=O)CN(C)C(=O)c2ccccc2OCc2c(C)noc2C)cc1	0	-1	0	-11	/	0
CCOc1cc(/C=N/NC(=O)C(N)=O)cc(Br)c1O	43*	/	/	6	/	0
CC(=O)N1CC[C@@H]2[C@@H](CO)N(C)c3ccc(-c4ccccc4)cc3[C@@H]21	-1	-2	1	-7	0	0
CCOC(=O)N1CCN(c2ccccc2OC)CC1	0	/	/	-3	/	0
COc1ccc(NC(=O)N[C@H]2CC[C@@H](CCn3cc(-c4ccc(OC)cc4)nn3)O[C@H]2CO)cc1	1	0	1	-2	0	1
Cc1ccc(S(N)(=O)=O)cc1NC(=O)/C=C/c1ccc2c(c1)OCO2	43*	/	/	-3	8	0
N#C[C@H]1[C@@H](c2ccccc2)[C@H](CO)N1S(=O)(=O)c1ccc(-c2ccccc2)cc1	0	-18	3	-11	0	0
COc1ccccc1CNC(=O)C[C@@H]1CC[C@H]2[C@@H](COC[C@@H](O)CN2Cc2cccc(-c3ccncc3)c2)O1	0	9	-1	-3	0	0
CC(C(=O)NCc1ccccc1)n1c(CSCCOc2ccccc2)nc2ccccc21 (configuration not stated)	0	/	/	40*	0	0
CCCCCc1ccc(-c2cn(CCCOCc3ccccc3)nn2)cc1	4.2*	2	/	/	0	0
C[C@H]1CN([C@@H](C)CO)S(=O)(=O)c2ccc(C#Cc3ccccc3)cc2O[C@H]1CN(C)CC1CC1	0	-7	1	35*	0	-1
O=C(NCC(F)(F)F)[C@H]1[C@H](CO)[C@H]2Cn3c(ccc(-c4cccnc4)c3=O)[C@@H]1N2Cc1ccccc1	0	4	1	-5	0	0
CN(C)S(=O)(=O)c1cccc(NC(=O)c2cccc(S(=O)(=O)N3CCCCCC3)c2)c1	0	-24	0	-4	0	0
COc1ccc(S(=O)(=O)N(C)C[C@H]2OCCCC[C@H](C)Oc3ccc(NS(=O)(=O)c4cccs4)cc3C(=O)N([C@H](C)CO)C[C@H]2C)cc1	0	/	-2	63*	0	0
C#CCOCCOCCOCCNc1nc(OC)nc(N2CCN(C(=O)[C@H](CCC(=O)O)n3cc(C(N)CO)nn3)CC2)n1 (some centres not stated)	1	-5	-8	23*	0	0
C[C@H](CO)N1C[C@H](C)[C@@H](CN(C)C(=O)CN(C)C)Oc2ncc(-c3ccc(F)cc3)cc2C1=O	0	-9	0	0	-1	-1
O=C(C[C@@H]1CC[C@@H]2[C@H](COC[C@H](O)CN2Cc2cc(F)cc(F)c2)O1)NCc1cccc(F)c1	0	10	1	22*	0	0
COc1ccc2c(c1OC)C(=O)N(c1ccccn1)C2	/	101*	-1	/	/	/
O=C([C@@H]1[C@@H](CO)[C@@H]2Cn3c(ccc(C4=CCCC4)c3=O)[C@@H]2N1Cc1nccs1)N1CCOCC1	0	15	8	0	0	1
CCNC(=S)N(CCN(C)C)Cc1cc2cc3c(cc2[nH]c1=O)OCO3	0	4	1	4	/	0
COc1ccc(-c2csc3ncnc(N4CCN(S(=O)(=O)c5cccc(Br)c5)CC4)c23)cc1	0	77*	1	-3	0	0
COCc1cn(CC[C@@H]2CC[C@@H](NC(=O)Nc3c(C)noc3C)[C@H](CO)O2)nn1	0	-5	-2	2	0	1
O=C(C[C@@H]1CC[C@H]2[C@@H](COC[C@@H](O)CN2Cc2ccccc2F)O1)NCc1ccccc1F	0	13	-2	-4	0	0
COc1cc2c(cc1NC(=O)/C=C/c1ccc([N+](=O)[O-])cc1)oc1ccccc12	0	/	-4	39*	/	0
CC(C)NC(=O)N(C)C[C@@H]1Oc2ncc(C#Cc3ccc(F)cc3)cc2C(=O)N([C@H](C)CO)C[C@H]1C	-1	19	-1	-9	0	-1
SMILES	FGF22 binding	C2C12 statin	PglD inh	DENV2 CPE	E-sel inducer	Xi reactivation
NC(=S)Nc1ncc(C(F)(F)F)cc1Cl	43*	/	/	-3	/	0
C[C@H](CO)N1C[C@H](C)[C@@H](CN(C)Cc2ccccc2)Oc2cc(C#CC3CC3)ccc2S1(=O)=O	-1	-53	-2	/	0	-1
CCOC(=O)COc1ccccc1/C=C1\NC(=O)NC1=O	0	3	-3	-10	/	0
COc1ccc(-c2nn(-c3ccccc3)cc2/C=C/C(=O)O)cc1[N+](=O)[O-]	0	-18	0	?	0	0
O=c1c2cc(-c3ccccc3)sc2nc2n1CCC2	44*	/	/	7	/	0
O=C(C[C@@H]1C[C@H]2c3cc(NC(=O)NC4CCCC4)ccc3O[C@H]2[C@@H](CO)O1)NCc1cccnc1	0	/	/	?	0	0
C[C@@H]1CN([C@@H](C)CO)C(=O)Cc2cc(N(C)C)ccc2O[C@@H]1CN(C)S(=O)(=O)c1ccccc1	-1	-33	-2	2	/	0
O=C(Nc1ncnc2sc3c(c12)CCCCC3)c1ccco1	/	128*	/	/	/	/
COc1cccc(Cn2nc3c4cc(F)ccc4n(Cc4ccc(F)cc4)cc-3c2=O)c1	0	-1	1	-5	0	0
CC(=O)c1cccc(NC(=O)C2CCCN2S(=O)(=O)c2ccccc2C(F)(F)F)c1 (configuration not stated)	0	-1	3	?	0	0
C[C@H](CO)N1C[C@H](C)[C@H](CN(C)S(=O)(=O)c2ccccc2)OCCCC[C@H](C)Oc2ccc(NS(C)(=O)=O)cc2C1=O	0	?	1	-12	1	1
C[C@@H]1CCCCO[C@@H](CN(C)C(=O)Nc2ccc3c(c2)OCO3)[C@H](C)CN([C@H](C)CO)C(=O)c2cc(NC(=O)Nc3cccc4ccccc34)ccc2O1	0	/	/	-9	0	0
COC(=O)c1cc2c(n(Cc3ccccc3)c1=O)CCCC2=O	43*	2	2	-3	0	0
CC(C)N1C(=O)CCC1C(=O)O (configuration not stated)	0	-2	0	33*	/	0
CCCNC(=O)Nc1ccc2c(c1)C(=O)N(C)C[C@H](OC)[C@H](C)CN(Cc1ccccc1)[C@@H](C)CO2	/	2	/	/	0	0
c1ccc2nc(-c3nccs3)ccc2c1	44*	/	/	-6	3	0
CCN1C(=O)[C@@H]2Cc3c([nH]c4ccccc34)C(c3cc(OC)c(OC)c(OC)c3)N2C1=S (some centres not stated)	0	5	-1	6	1	26*
C[C@H](CO)N1C[C@H](C)[C@H](CN(C)C(=O)c2ccccc2)Oc2cc(C3=CCCC3)ccc2S1(=O)=O	0	-3	-2	27*	0	1
C/C=C/c1ccc2c(c1)O[C@@H](CN(C)C(=O)Cc1ccccc1)[C@@H](C)CN([C@@H](C)CO)S2(=O)=O	0	18	0	8	0	-1
COc1ccccc1C(=O)NCCC(=O)N1CCN(C(C)=O)CC1	0	/	/	50*	/	0
